Reference: ChEMBL document CHEMBL3286159, “Design, synthesis and molecular docking of amide and urea derivatives as Escherichia coli PDHc-E1 inhibitors” (Bioorg Med Chem, 2014)
pIC50: −log10 of the molar value.

Assay: Inhibition of purified Escherichia coli PDHc-E1 using sodium pyruvate as substrate assessed as reduction of 2,6-DichloroPhenolindophenol after 3 mins by spectrophotometry
In short: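 E. coli PDHc-E1 expressed as MBP fusion from pMal-C2X in E. coli TB1 (IPTG 0.5 mM, 7 h, 25 °C) and purified by MBP affinity. Mix of 50 mM K3PO4 pH 7.2, 2.0 mM pyruvate, 0.8 mM 2,6-DCPIP, 7.1 µM enzyme and inhibitor preincubated 3 min at 37 °C. ThDP (0–200 µM) added to start. DCPIP reduction read at 600 nm. Initial rates fit to Hill equation for IC50.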

| SMILES | pIC50 |
| --- | --- |
| Cc1ncc(CNC(=O)NCOc2ccccc2)c(N)n1 | 4.89 |
| Cc1ncc(CNC(=O)NCOc2ccc(F)cc2)c(N)n1 | 4.99 |
| Cc1ncc(CNC(=O)COc2ccccc2Br)c(N)n1 | 4.22 |
| Cc1ncc(CNC(=O)NCOc2ccc(Cl)cc2)c(N)n1 | 5.44 |
| Cc1ccc(OCNC(=O)NCc2cnc(C)nc2N)cc1 | 5.03 |
| Cc1ncc(CNC(=O)COc2ccccc2)c(N)n1 | 4.34 |
| COc1ccc(OCNC(=O)NCc2cnc(C)nc2N)cc1 | 5.20 |
| Cc1ncc(CNC(=O)COc2ccc([N+](=O)[O-])cc2)c(N)n1 | 5.45 |
| Cc1ncc(CNC(=O)COc2ccc(C#N)cc2)c(N)n1 | 4.87 |

Continued by rising pIC50, values first:

| pIC50 | SMILES |
| --- | --- |
| 4.66 | Cc1ncc(CNC(=O)COc2ccc(Cl)cc2C)c(N)n1 |
| 4.67 | Cc1ccc(OCC(=O)NCc2cnc(C)nc2N)cc1 |
| 4.76 | Cc1ncc(CNC(=O)COc2ccc(F)cc2)c(N)n1 |
| 4.78 | COc1ccc(OCC(=O)NCc2cnc(C)nc2N)cc1 |
| 4.78 | Cc1ncc(CNC(=O)COc2ccccc2Cl)c(N)n1 |
| 4.89 | Cc1ncc(CNC(=O)COc2ccc(Cl)cc2)c(N)n1 |
| 4.95 | Cc1ncc(CNC(=O)COc2ccc(Br)cc2)c(N)n1 |
| 5.02 | Cc1ncc(CNC(=O)COc2ccc(Cl)cc2Cl)c(N)n1 |
| 5.12 | Cc1ncc(CNC(=O)COc2ccc(F)cc2Cl)c(N)n1 |
| 5.31 | Cc1ncc(CNC(=O)COc2ccc([N+](=O)[O-])cc2Cl)c(N)n1 |
